Experimental data collected from several papers.
Protocols differ between the studies behind these lines.
ALDH2: Aldehyde dehydrogenase, mitochondrial (ALDH2, Homo sapiens, UniProt P05091)
HDAC11: Histone deacetylase 11 (HDAC11, Homo sapiens, UniProt Q96DB2)
CHRM1: Muscarinic acetylcholine receptor M1 (CHRM1, Homo sapiens, UniProt P11229)
CYP3A4: Cytochrome P450 3A4 (CYP3A4, Homo sapiens, UniProt P08684)

CN(C)C(=O)c1cc2cnc(Nc3ccc(-c4ccc5c(=O)cc(N6CCOCC6)oc5c4)cc3)nc2n1C1CCCC1  IC50 (Cytochrome P450 1A2 (CYP1A2, Homo sapiens, UniProt P05177); enzyme activity, inhibitor, fluorescence; pH 8): > 100 µM
COc1nc2ccc(Br)cc2cc1[C@@H](c1ccccc1)[C@@](O)(CCN(C)C)c1cccc2ccccc12  IC50 (ALDH2; enzyme activity, inhibitor, fluorescence): < 10 µM
CCCN(CCC)S(=O)(=O)c1ccc(C(=O)O)cc1  IC50 (Taste receptor type 2 member 14 (TAS2R14, Homo sapiens, UniProt Q9NYV8, S265A); inositol phosphate, antagonist, TR-FRET): 1000 µM
COc1ccc(N(Cc2csc(-c3ccc(Br)cc3)n2)C(=O)CCCCCC(=O)NO)cc1  IC50 (HDAC11; enzyme activity, inhibitor): > 10 µM
Cc1cc2c(cc1C)N[C@H](c1ccccc1)[C@@H](O)C(=O)N2  IC50 (Tyrosine-protein kinase JAK1 (JAK1, Homo sapiens, UniProt P23458); enzyme activity, inhibitor, ELISA): 0.804 µM
Nc1nc2c(s1)C(c1ccccc1Cl)CC(=O)N2 (centres unmarked)  IC50 (ALDH2; enzyme activity, inhibitor, fluorescence): < 10 µM
O=C(CCNC(=O)CNC(=O)CC(c1ccccc1)(c1ccccc1)c1ccccc1)NC[C@@H]1CCCN(Cc2cccnc2F)C1  IC50 (CHRM1; ligand displacement, radioligand; cell membranes): > 30 µM
CC(C)(C)S(=O)(=O)c1cc2c(Nc3ccc4scnc4c3)ncnc2cc1OCCOP(=O)(O)O  IC50 (CYP3A4; enzyme activity, inhibitor; human, liver microsomes; 5 min, pH 7.4, testosterone probe): 49 µM
CC(C)C[C@H](NC(=O)[C@@H](NC(=O)N[C@@H](Cc1ccccc1)C(=O)O)[C@@H]1CCN=C(N)N1)C(=O)N[C@H](C=O)Cc1ccccc1  IC50 (Chymase (CMA1, Homo sapiens, UniProt P23946); enzyme activity, inhibitor): 0.00777 µM
O=C(CCNC(=O)CNC(=O)CC(c1ccccc1)(c1ccccc1)c1ccccc1)NCC1CCN(Cc2ccc(F)cc2)CC1  IC50 (CHRM1; ligand displacement, radioligand; cell membranes): 5.9 µM
CNC(=O)[C@H](Cc1c[nH]c2ccccc12)NC(=O)[C@@H](CC(=O)NO)CC(C)C  IC50 (Collagenase 3 (MMP13, Homo sapiens, UniProt P45452); enzyme activity, inhibitor): 0.000129 µM
CCc1oc2ccccc2c1C(=O)c1cc(Br)c(O)c(Br)c1  IC50 (Solute carrier organic anion transporter family member 1B1 (SLCO1B1, Homo sapiens, UniProt Q9Y6L6); transporter uptake, inhibitor, radiometric; oocytes): 1.54 µM
Nc1cnccc1Nc1ccc(Cl)c(Cl)c1  IC50 (Endonuclease III-like protein 1 (NTHL1, Homo sapiens, UniProt P78549); enzyme activity, inhibitor): > 100 µM
OC[C@H]1O[C@@H](Oc2ccc(O)c3cccc(O)c23)[C@H](O)[C@@H](O)[C@@H]1O  IC50 (ALDH2; enzyme activity, inhibitor, fluorescence): < 10 µM
O=C(O)c1cc(-c2ccc(-n3ccnn3)cc2)c2ccc(-c3ccc(C(F)(F)F)cc3)cc2c1  IC50 (CYP3A4; enzyme activity, inhibitor): 7.07 µM
CC(C)N(CCC(=O)c1ccc2ccccc2c1)Cc1ccccc1  IC50 (ALDH2; enzyme activity, inhibitor, fluorescence): < 10 µM
COc1ccc(N(Cc2csc(-c3ccccc3)n2)C(=O)CCCCCC(=O)NO)cc1  IC50 (HDAC11; enzyme activity, inhibitor): > 10 µM
